Reference: ChEMBL document CHEMBL1138042, “2-[(4-phenylpiperazin-1-yl)methyl]imidazo(di)azines as selective D4-ligands. Induction of penile erection by 2-[4-(2-methoxyphenyl)piperazin-1-ylmethyl]imidazo[1,2-a]pyridine (PIP3EA), a potent and selective D4 partial agonist” (J Med Chem, 2006)

How the values were obtained:
[1] = target: T1, D(4) dopamine receptor (Homo sapiens, UniProt P21917); assay: Displacement of [3H]spiperone from human dopamine receptor D4.4 in CHO cell membrane; format: cell membranes
T1 sequence (P21917 whole entry): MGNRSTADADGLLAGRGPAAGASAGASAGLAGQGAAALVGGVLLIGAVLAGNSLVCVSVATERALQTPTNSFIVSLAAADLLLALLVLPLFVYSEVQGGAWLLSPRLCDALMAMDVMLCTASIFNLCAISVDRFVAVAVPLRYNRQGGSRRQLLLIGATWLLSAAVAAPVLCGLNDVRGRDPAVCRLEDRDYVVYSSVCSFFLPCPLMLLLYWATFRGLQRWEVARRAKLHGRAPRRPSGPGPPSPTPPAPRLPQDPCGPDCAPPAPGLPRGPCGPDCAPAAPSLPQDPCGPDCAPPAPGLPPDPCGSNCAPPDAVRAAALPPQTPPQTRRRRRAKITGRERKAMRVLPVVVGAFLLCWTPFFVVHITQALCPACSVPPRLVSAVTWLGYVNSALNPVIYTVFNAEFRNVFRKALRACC

[2] = target: T2, D(2) dopamine receptor (Homo sapiens, UniProt P14416); assay: Displacement of [3H]spiperone from human dopamine receptor D2(short) in CHO cell membrane; format: cell membranes
T2 sequence (P14416 whole entry): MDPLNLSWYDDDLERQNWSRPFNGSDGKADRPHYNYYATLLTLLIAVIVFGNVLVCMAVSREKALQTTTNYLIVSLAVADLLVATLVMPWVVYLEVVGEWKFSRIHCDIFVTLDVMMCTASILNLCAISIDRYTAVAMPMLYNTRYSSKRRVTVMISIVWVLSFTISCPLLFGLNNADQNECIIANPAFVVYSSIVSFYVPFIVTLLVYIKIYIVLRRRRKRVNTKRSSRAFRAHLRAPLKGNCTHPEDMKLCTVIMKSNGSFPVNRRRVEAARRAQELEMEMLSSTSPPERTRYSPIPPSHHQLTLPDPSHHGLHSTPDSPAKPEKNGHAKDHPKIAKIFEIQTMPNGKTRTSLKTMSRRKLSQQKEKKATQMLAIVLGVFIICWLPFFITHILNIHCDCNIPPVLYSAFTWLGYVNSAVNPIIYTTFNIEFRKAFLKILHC

[3] = target: T2, D(2) dopamine receptor; assay: Displacement of [3H]spiperone from human dopamine receptor D2(long) in CHO cell membrane; format: cell membranes
[4] = target: D(3) dopamine receptor (Homo sapiens, UniProt P35462); assay: Displacement of [3H]spiperone from human dopamine receptor D3 in CHO cell membrane; format: cell membranes
Sequence of D(3) dopamine receptor (P35462 whole entry): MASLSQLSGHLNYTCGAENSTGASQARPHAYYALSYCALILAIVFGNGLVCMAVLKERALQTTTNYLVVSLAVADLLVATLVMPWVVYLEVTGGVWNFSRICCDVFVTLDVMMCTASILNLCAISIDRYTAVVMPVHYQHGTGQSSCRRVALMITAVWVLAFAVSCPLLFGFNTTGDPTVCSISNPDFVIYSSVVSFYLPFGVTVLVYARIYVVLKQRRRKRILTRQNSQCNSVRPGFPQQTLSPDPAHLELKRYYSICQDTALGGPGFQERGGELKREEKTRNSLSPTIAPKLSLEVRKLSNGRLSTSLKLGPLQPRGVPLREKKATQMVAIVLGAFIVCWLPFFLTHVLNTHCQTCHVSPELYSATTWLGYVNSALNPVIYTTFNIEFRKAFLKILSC

[5] = target: D(1A) dopamine receptor (Sus scrofa, UniProt P50130); assay: Displacement of [3H][…] from dopamine receptor D1 in porcine striatal membrane; format: cell membranes, Striatum
Sequence of D(1A) dopamine receptor (P50130 whole entry): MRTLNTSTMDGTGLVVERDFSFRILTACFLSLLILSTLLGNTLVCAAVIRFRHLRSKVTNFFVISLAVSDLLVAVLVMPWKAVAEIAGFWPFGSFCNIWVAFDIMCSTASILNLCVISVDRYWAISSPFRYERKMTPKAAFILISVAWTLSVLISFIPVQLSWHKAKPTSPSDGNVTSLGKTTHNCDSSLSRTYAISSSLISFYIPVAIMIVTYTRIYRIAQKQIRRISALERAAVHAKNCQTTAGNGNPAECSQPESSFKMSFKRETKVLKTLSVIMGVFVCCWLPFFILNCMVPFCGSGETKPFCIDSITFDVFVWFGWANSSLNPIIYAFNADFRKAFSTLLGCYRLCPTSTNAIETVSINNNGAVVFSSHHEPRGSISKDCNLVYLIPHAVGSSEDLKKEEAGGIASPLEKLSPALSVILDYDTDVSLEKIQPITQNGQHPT

[6] = target: T3, Dopamine receptors; D2 & D4 (Homo sapiens) (UniProt P14416+P21917); assay: Selectivity for human dopamine D4.4 receptor over dopamine D2(long) receptor; format: protein assay
T3 sequence (P14416 whole entry, looked up, one chain of several): as the sequence (P14416 whole entry) above

[7] = target: T3, Dopamine receptors; D2 & D4 (Homo sapiens); assay: Selectivity for human dopamine D4.4 receptor over dopamine D2(short) receptor; format: protein assay
[8] = Selectivity for human dopamine D4.4 receptor over porcine dopamine D1 receptor
[9] = target: T4, D(4) dopamine receptor (Homo sapiens) (UniProt P21917); assay: Intrinsic activity at human D4.2 receptor assessed as [3H]thymidine incorporation in CHO 10001 cells relative to quinpirole by mitogenesis assay; format: functional, cell-based
T4 sequence (whole entry): T1 sequence (P21917 whole entry)
Method in brief: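 CHO10001 cells expressing human D4.2 were seeded at 5000 cells/well, grown 72 h in serum medium, then switched to serum-free medium. Compound was applied for 20 h at 8 concentrations (0.01-10 000 nM) in hexaduplicate. [³H]thymidine (0.02 µCi/well) was added for 2 h and incorporation counted.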

[10] = target: Dopamine receptors; D3 & D4 (Homo sapiens) (UniProt P35462+P21917); assay: Selectivity for human dopamine D4.4 receptor over dopamine D3 receptor; format: protein assay
Sequence of Dopamine receptors; D3 & D4 (Homo sapiens) (P35462 whole entry, looked up, one chain of several): as the sequence (P35462 whole entry) above

[11] = target: T1, D(4) dopamine receptor; assay: Activity at human D4.2 receptor assessed as [3H]thymidine incorporation in CHO 10001 cells by mitogenesis assay; format: functional, cell-based
[12] = target: 5-hydroxytryptamine receptor 2A (Sus scrofa, UniProt P50129); assay: Displacement of [3H]ketanserin from 5HT2 receptor in porcine cortical membrane; format: cell membranes
Sequence of 5-hydroxytryptamine receptor 2A (P50129 whole entry): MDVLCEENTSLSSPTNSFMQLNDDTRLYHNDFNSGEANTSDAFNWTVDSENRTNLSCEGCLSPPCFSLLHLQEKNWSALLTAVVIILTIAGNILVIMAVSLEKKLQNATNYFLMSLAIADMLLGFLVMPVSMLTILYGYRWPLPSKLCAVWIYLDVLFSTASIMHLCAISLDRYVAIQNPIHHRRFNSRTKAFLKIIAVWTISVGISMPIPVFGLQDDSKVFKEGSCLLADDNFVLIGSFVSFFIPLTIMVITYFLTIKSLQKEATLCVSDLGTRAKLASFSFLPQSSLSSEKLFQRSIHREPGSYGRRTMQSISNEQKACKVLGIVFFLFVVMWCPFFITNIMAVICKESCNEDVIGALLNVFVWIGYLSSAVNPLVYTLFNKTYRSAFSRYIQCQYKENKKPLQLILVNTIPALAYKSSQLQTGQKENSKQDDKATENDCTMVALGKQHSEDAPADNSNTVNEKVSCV

[13] = target: T4, D(4) dopamine receptor (Homo sapiens); assay: Intrinsic activity at human D4.4 receptor expressed in CHOK1 cells assessed as stimulation of [35S]GTP-gammaS binding relative to quinpirole; format: functional, cell-based; settings: CHO-K1
Method in brief: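 Membranes from CHO cells stably expressing human D4.4 (Bmax 2.25 pmol/mg protein) in HEPES buffer pH 7.4 with 1 µM GDP at 37 °C. Test agent given at eight concentrations (0.01–10 000 nM) in hexaduplicate for 30 min, then 0.1 nM [35S]GTPγS for a further 30 min. Bound label filtered and counted.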

[14] = target: T1, D(4) dopamine receptor; assay: Activity at human D4.4 receptor expressed in CHOK1 cells assessed as stimulation of [35S]GTP-gammaS binding; format: functional, cell-based, CHO-K1
[15] = test system: Rattus norvegicus; assay: Penile erection in Sprague-Dawley rat at 5 ug/kg, sc; format: functional
Method in brief: (§1)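 Male Sprague-Dawley rats (225-250 g) were dosed s.c. (0.2 mL/rat) or i.c.v. (10 µL/rat, via a stereotaxic guide cannula implanted under chloral hydrate 3 days earlier). Vehicle was ethanol diluted in water to 0.3%. Rats were acclimated 30 min in individual cages, then observed 60 min after injection. Erections were scored as penis emerging from the sheath. Means ± SEM, 6 rats/group; cannula placement was checked histologically.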

[16] = test system: Rattus norvegicus; assay: Penile erection in Sprague-Dawley rat at 0.5 ug/kg, icv; format: functional; settings: in the assay text read “0.5 ug/rat” for “0.5 ug/kg”; method in brief: as §1
[17] = test system: Rattus norvegicus; assay: Penile erection in Sprague-Dawley rat at 20 ug/kg, sc; format: functional; method in brief: as §1
[18] = test system: Rattus norvegicus; assay: Penile erection in Sprague-Dawley rat at 1 ug, icv; format: functional; method in brief: as §1
[19] = target: Adrenergic receptor alpha-1 (Sus scrofa); assay: Displacement of [3H]prazosin from porcine Adrenergic alpha-1 receptor in porcine brain
[20] = Selectivity for human dopamine D4.4 receptor over adrenergic alpha-1 receptor

Structure (SMILES) | Ki [1] [nM] | Ki [2] [nM] | Ki [3] [nM] | Ki [4] [nM] | Ki [5] [nM] | Activity [9] [%] | further results
COc1ccccc1N1CCN(Cc2cn3cc(C)cc(-n4cccn4)c3n2)CC1 | 1.6 | 280 | 530 | 2400 | 8700 |  | 
Clc1ccc(N2CCN(Cc3cn4cc(Br)ccc4n3)CC2)cc1Cl | 0.99 | 3700 | 3500 | 1000 | 2500 | 0 | Selectivity ratio [6]: > 440; Selectivity ratio [7]: > 440; Selectivity ratio [8]: > 440; Selectivity ratio [10]: > 440
N#Cc1ccc2[nH]c(CN3CCN(c4ccccc4)CC3)cc2c1 |  |  |  |  | 13000 |  | 
COc1ccccc1N1CCN(Cc2cn3cc(C)cc(N4CCOCC4)c3n2)CC1 | 2.3 | 100 | 210 | 2100 | 6400 |  | 
Fc1ccc(N2CCN(Cc3cn4cccnc4n3)CC2)cc1 | 2800 | 49000 | 55000 | 60000 | 47000 |  | 
Clc1ccc(N2CCN(Cc3cn4nc(N5CCCCC5)ccc4n3)CC2)cc1Cl | 120 | 710 | 1100 | 850 | 2200 |  | 
COc1ccccc1N1CCN(Cc2cn3cc(I)ccc3n2)CC1 | 0.33 | 72 | 73 | 600 | 6400 | 10 | EC50 [11]: 0.52 nM
Clc1ccc(N2CCN(Cc3cn4ccccc4n3)CC2)cc1 | 7 | 16000 | 15000 | 8800 | 6700 | 6 | Ki [12]: 1200 nM; Activity [13]: 18%; EC50 [11]: 1.8 nM; EC50 [14]: 2.6 nM
COc1ccccc1N1CCN(Cc2cn3ccccc3n2)CC1 |  |  |  |  |  | 46 | Ki [12]: 5900 nM; Activity [13]: 57%; Activity [15]: 1.02; Activity [16]: 1.12; Activity [17]: 2.42; Activity [18]: 2.32
COc1ccccc1N1CCN(Cc2cn3cc(C)cc(Br)c3n2)CC1 | 0.99 | 150 | 240 | 670 | 5600 |  | 
Fc1ccc(N2CCN(Cc3cn4ccccc4n3)CC2)cc1 | 44 | 19000 | 21000 | 3100 | 8400 |  | Ki [12]: 860 nM; Selectivity ratio [6]: > 440; Selectivity ratio [7]: > 440; Selectivity ratio [8]: > 440; Selectivity ratio [10]: > 440; Ki [19]: 260 nM
COc1ccccc1N1CCN(Cc2cn3nc(Cl)ccc3n2)CC1 | 1.6 | 79 | 96 | 1400 | 7700 | 0 | Ki [12]: 3400 nM
COc1ccccc1N1CCN(Cc2cn3cc(C)cc(I)c3n2)CC1 | 0.53 | 97 | 88 | 470 | 5900 | 0 | 
Clc1ccc(N2CCN(Cc3cn4nc(Cl)ccc4n3)CC2)cc1 | 2 | 8200 | 12000 | 7700 | 5500 | 0 | Ki [12]: 910 nM
COc1ccccc1N1CCN(Cc2cn3cc(Br)ccc3n2)CC1 | 0.25 | 140 | 130 | 800 | 7100 | 0 | 
COc1ccccc1N1CCN(Cc2cn3c(-n4cccn4)cccc3n2)CC1 | 0.94 | 280 | 590 | 1000 | 27000 |  | 
Fc1ccc(N2CCN(Cc3cn4ccncc4n3)CC2)cc1 | 500 | 68000 | 64000 | 42000 | 15000 |  | 
Clc1ccc(N2CCN(Cc3cn4ccccc4n3)CC2)cc1Cl | 1.4 | 2700 | 3200 | 1700 | 2300 | 0 | Ki [12]: 1200 nM
COc1ccccc1N1CCN(Cc2cn3cc(C)cc(-c4ccccc4)c3n2)CC1 | 0.84 | 28 | 49 | 390 | 2900 |  | 
COc1ccccc1N1CCN(Cc2cn3cc(C)cc(C#N)c3n2)CC1 | 1.3 | 2700 | 4200 | 3500 | 40000 |  | Selectivity ratio [6]: 3230; Selectivity ratio [7]: 2080
CN1CCN(c2ccc3nc(CN4CCN(c5ccc(Cl)c(Cl)c5)CC4)cn3n2)CC1 | 1900 | 7800 | 8000 | 880 | 13000 |  | 
Fc1ccc(N2CCN(Cc3cn4nc(Cl)ccc4n3)CC2)cc1 | 4 | 12000 | 9900 | 5600 | 7000 |  | 
N#Cc1ccc2[nH]c(CN3CCN(c4ccc(F)cc4)CC3)cc2c1 |  |  |  |  | 8600 |  | 
Cc1cccc(C(=O)NCN2CCN(c3ccccc3C#N)CC2)c1 |  |  |  |  |  |  | Selectivity ratio [20]: 8
Clc1ccc2nc(CN3CCN(c4ccc(Cl)c(Cl)c4)CC3)cn2n1 | 1.3 | 670 | 1100 | 1500 | 1500 | 0 | Ki [12]: 1200 nM
